In ChEMBL document CHEMBL5625169, “Development of novel PEX5-PEX14 protein-protein interaction (PPI) inhibitors based on an oxopiperazine template” (Eur J Med Chem, 2023):

Key:
[1] = target: CREB-binding protein/Histone acetyltransferase p300 (Homo sapiens, UniProt Q09472+Q92793); assay: Binding affinity to p300-CBP (unknown origin) protein protein interaction assessed as dissociation constant by tryptophan fluorescence assay
[2] = tested on: HepG2; assay: Cytotoxicity against human HepG2 cells assessed as reduction in cell viability incubated for 66 hrs by resazurin staining based analysis; type: functional; conditions: HepG2, 66 h
Summary of the method: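 HepG2 cells seeded at 5000 per well and grown overnight at 37 °C, 5% CO2. Compounds tested in triplicate at 100 to 3.125 µM (twofold dilutions); hygromycin B as cytotoxic control. After 66 h, resazurin added and plates incubated a further 6 h. Fluorescence background-subtracted and normalised to untreated cells; EC50 from sigmoidal dose-response fit.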

[3] = Inhibition of Trypanosoma brucei biotinylated PEX5 /N-terminal His-tagged PEX14 (19 to 84 residues) protein-protein interaction expressed in Escherichia coli BL21 assessed as inhibition constant by AlphaScreen assay
Summary of the method: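 TbPEX14 N-terminal domain (aa 19–84) expressed from pETM-11 in E. coli BL21, Ni-NTA then gel filtration in PBS. AlphaScreen competition with serial inhibitor dilution, other components held constant, quadruplicate. Ki = EC50/(1+[LT]/KdL*T), apparent Kd measured for each condition.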

[4] = tested on: Trypanosoma brucei; assay: Antitrypanosomal activity against blood stream form of Trypanosoma brucei Lister 427 MITat 1.2 assessed as parasite growth inhibition incubated for 66 hrs by resazurin dye based assay; type: functional, organism-based; conditions: Lister 427 MITat 1.2, 66 h
Summary of the method: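 Bloodstream-form Lister 427 (MITat 1.2) parasites maintained in HMI-11 with 10% FBS at 37 °C, 5% CO2. Twofold serial dilutions, 10 per row, in quadruplicate. Final 2×10^3 parasites/mL, 66 h, then resazurin added and incubated to 72 h. Fluorescence read at ex 530/em 585 nm, background subtracted, untreated wells taken as 100% survival. EC50 from sigmoidal dose-response fit.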

[5] = Selectivity index, ratio of EC50 for cytotoxicity against human HepG2 cells assessed as reduction in cell viability to EC50 for antitrypanosomal activity against blood stream form of Trypanosoma brucei Lister 427 MITat 1.2 assessed as parasite growth inhibition; type: toxicity, cell-based; conditions: read-out: Ratio EC50
Summary of the method: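 Ratio of HepG2 EC50 (µM) to T. b. brucei EC50. Parasites: bloodstream form, 2×10^3/mL, 66 h plus resazurin to 72 h, quadruplicate.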

[6] = target: Tumour suppressor p53/oncoprotein Mdm2 (Homo sapiens, UniProt P04637+Q00987); assay: Binding affinity to MDM2-p53 (unknown origin) protein protein interaction assessed as dissociation constant by fluorescence polarization assay
Tumour suppressor p53/oncoprotein Mdm2, sequence (P04637 whole entry): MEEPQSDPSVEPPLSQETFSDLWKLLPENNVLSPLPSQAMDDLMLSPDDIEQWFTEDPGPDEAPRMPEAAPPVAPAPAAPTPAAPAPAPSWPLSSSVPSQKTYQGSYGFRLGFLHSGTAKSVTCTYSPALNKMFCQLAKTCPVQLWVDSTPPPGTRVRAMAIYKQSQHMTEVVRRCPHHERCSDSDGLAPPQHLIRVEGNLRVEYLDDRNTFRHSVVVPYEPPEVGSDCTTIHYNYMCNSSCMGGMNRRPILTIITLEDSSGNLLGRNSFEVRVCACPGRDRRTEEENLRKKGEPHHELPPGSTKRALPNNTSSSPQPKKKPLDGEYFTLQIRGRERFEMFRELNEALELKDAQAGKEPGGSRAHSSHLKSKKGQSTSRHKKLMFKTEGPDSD
Tumour suppressor p53/oncoprotein Mdm2, sequence (Q00987 whole entry): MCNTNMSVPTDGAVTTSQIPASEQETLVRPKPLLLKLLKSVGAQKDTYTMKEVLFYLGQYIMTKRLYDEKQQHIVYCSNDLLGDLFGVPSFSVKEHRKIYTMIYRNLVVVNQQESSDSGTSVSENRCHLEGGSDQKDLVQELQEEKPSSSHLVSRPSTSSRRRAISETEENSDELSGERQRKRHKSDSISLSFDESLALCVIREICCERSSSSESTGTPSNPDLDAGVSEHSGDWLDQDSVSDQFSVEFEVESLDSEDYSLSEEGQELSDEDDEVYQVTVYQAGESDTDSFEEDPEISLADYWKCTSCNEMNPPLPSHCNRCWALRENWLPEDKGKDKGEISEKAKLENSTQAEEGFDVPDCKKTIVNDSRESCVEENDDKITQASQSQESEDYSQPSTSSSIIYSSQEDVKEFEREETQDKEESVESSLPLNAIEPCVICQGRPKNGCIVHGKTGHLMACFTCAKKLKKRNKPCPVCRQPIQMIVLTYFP

Question: With `CC(C)C[C@@H]1NCCN([C@@H](CC(C)C)C(=O)N2CCN([C@@H](CCC(N)=O)C(N)=O)C(=O)[C@@H]2C)C1=O` as the compound, how does the Kd [1] read?
Answer: The Kd was 0.53 µM.

Question: With `COC(=O)[C@H](Cc1c[nH]c2ccccc12)N1CC(=O)N[C@H](C(=O)NCc2cccc3ccccc23)C1` as the compound, how does the EC50 [2] read?
Answer: The EC50 was 33 µM.

Question: And the Ki [3]?
Answer: The Ki was 77 µM.

Question: And the EC50 [4]?
Answer: The EC50 was 10 µM.

Question: And the selectivity ratio [5]?
Answer: The selectivity ratio was 3.2.

Question: With `COC(=O)[C@H](Cc1ccccc1)N1CC(=O)N[C@@H](Cc2c[nH]c3ccccc23)C1=O` as the compound, how does the EC50 [2] read?
Answer: Its EC50 is 24 µM.

Question: What about the Ki [3] of the same compound?
Answer: Its Ki is > 1000 µM.

Question: What about the EC50 [4] of the same compound?
Answer: Its EC50 is 29 µM.

Question: What about the selectivity ratio [5] of the same compound?
Answer: Its selectivity ratio is < 1.

Question: Which EC50 [2] does the source give for `COC(=O)[C@H](Cc1ccccc1)N1CCN[C@@H](Cc2c[nH]c3ccccc23)C1=O` here?
Answer: Its EC50 is > 100 µM.

Question: What about the Ki [3] of the same compound?
Answer: Its Ki is 265 µM.

Question: What about the EC50 [4] of the same compound?
Answer: Its EC50 is 43 µM.

Question: And the selectivity ratio [5]?
Answer: The selectivity ratio was > 2.3.

Question: Which results are given for `COC(=O)[C@H](Cc1c[nH]c2ccccc12)N1CC(=O)N[C@@H](Cc2c[nH]c3ccccc23)C1`?
Answer: EC50 [2]: 17 µM; Ki [3]: 27 µM; EC50 [4]: 5 µM; selectivity ratio [5]: 3.6

Question: With `COC(=O)[C@H](Cc1c[nH]c2ccccc12)N1CCN[C@@H](Cc2c[nH]c3ccccc23)C1=O` as the compound, how does the EC50 [2] read?
Answer: The EC50 was > 100 µM.

Question: And the Ki [3]?
Answer: The Ki was 133 µM.

Question: And the EC50 [4]?
Answer: Its EC50 is 30 µM.

Question: And the selectivity ratio [5]?
Answer: The selectivity ratio was > 3.4.

Question: For `O=C1CN(CCc2c[nH]c3ccccc23)C[C@H](Cc2c[nH]c3ccccc23)N1`, which EC50 [2] is on record?
Answer: The EC50 was 12 µM.

Question: What about the Ki [3] of the same compound?
Answer: Its Ki is 41 µM.

Question: What about the EC50 [4] of the same compound?
Answer: Its EC50 is 7 µM.

Question: And the selectivity ratio [5]?
Answer: Its selectivity ratio is 1.7.

Question: With `COC(=O)[C@H](Cc1c[nH]c2ccccc12)N1CC(=O)N[C@H](C(=O)NCc2ccccc2)C1` as the compound, how does the EC50 [2] read?
Answer: The EC50 was > 100 µM.

Question: And the Ki [3]?
Answer: The Ki was 494 µM.

Question: What about the EC50 [4] of the same compound?
Answer: The EC50 was > 100 µM.

Question: Which EC50 [2] does the source give for `COC(=O)[C@H](Cc1c[nH]c2ccccc12)N1C[C@H](Cc2c[nH]c3ccccc23)NC(=O)C1=O` here?
Answer: The EC50 was > 100 µM.

Question: And the Ki [3]?
Answer: Its Ki is 75 µM.

Question: What about the EC50 [4] of the same compound?
Answer: Its EC50 is 29 µM.

Question: And the selectivity ratio [5]?
Answer: Its selectivity ratio is > 3.4.

Question: For `NC(=O)[C@H](Cc1c[nH]c2ccccc12)N1CCN[C@@H](Cc2c[nH]c3ccccc23)C1=O`, which EC50 [2] is on record?
Answer: Its EC50 is > 100 µM.

Question: And the Ki [3]?
Answer: Its Ki is 288 µM.

Question: What about the EC50 [4] of the same compound?
Answer: Its EC50 is > 100 µM.

Question: What does the source list for `O=C1CN(C(=O)Cc2c[nH]c3ccccc23)C[C@H](Cc2c[nH]c3ccccc23)N1`?
Answer: EC50 [2]: > 100 µM; Ki [3]: 195 µM; EC50 [4]: > 100 µM

Question: With `COC(=O)[C@H](Cc1ccccc1)N1CC(=O)N[C@@H](Cc2c[nH]c3ccccc23)C1` as the compound, how does the EC50 [2] read?
Answer: Its EC50 is 56 µM.

Question: And the Ki [3]?
Answer: Its Ki is 73 µM.

Question: And the EC50 [4]?
Answer: Its EC50 is 13 µM.

Question: And the selectivity ratio [5]?
Answer: The selectivity ratio was 4.3.

Question: With `O=C1CN([C@H](CO)Cc2c[nH]c3ccccc23)C[C@H](Cc2c[nH]c3ccccc23)N1` as the compound, how does the EC50 [2] read?
Answer: The EC50 was 24 µM.

Question: And the Ki [3]?
Answer: The Ki was 48 µM.

Question: What about the EC50 [4] of the same compound?
Answer: The EC50 was 14 µM.

Question: What about the selectivity ratio [5] of the same compound?
Answer: The selectivity ratio was 1.7.

Question: Which EC50 [2] does the source give for `COC(=O)[C@H](Cc1c[nH]c2ccccc12)N1CCN(C(C)=O)[C@@H](Cc2c[nH]c3ccccc23)C1=O` here?
Answer: The EC50 was > 100 µM.

Question: What about the Ki [3] of the same compound?
Answer: The Ki was 542 µM.

Question: What about the EC50 [4] of the same compound?
Answer: The EC50 was > 100 µM.

Question: What does the source list for `CC(=O)OC[C@H](Cc1c[nH]c2ccccc12)N1CC(=O)N[C@@H](Cc2c[nH]c3ccccc23)C1`?
Answer: EC50 [2]: 29 µM; Ki [3]: 58 µM; EC50 [4]: 13 µM; selectivity ratio [5]: 1.8

Question: With `COC(=O)[C@H](Cc1c[nH]c2ccccc12)N1CCCN[C@@H](Cc2c[nH]c3ccccc23)C1=O` as the compound, how does the EC50 [2] read?
Answer: The EC50 was 21 µM.

Question: What about the Ki [3] of the same compound?
Answer: The Ki was 53 µM.

Question: And the EC50 [4]?
Answer: Its EC50 is 5 µM.

Question: What about the selectivity ratio [5] of the same compound?
Answer: The selectivity ratio was 4.2.

Question: With `CC(C)C[C@@H](C(N)=O)N1CCN(C(=O)[C@H](Cc2c[nH]c3ccccc23)N2CCN[C@@H](Cc3ccccc3)C2=O)[C@@H](Cc2ccccc2)C1=O` as the compound, how does the Kd [6] read?
Answer: The Kd was 2.9 µM.

Question: With `NC(=O)[C@H](Cc1ccccc1)N1CC(=O)N[C@@H](Cc2c[nH]c3ccccc23)C1=O` as the compound, how does the EC50 [2] read?
Answer: Its EC50 is > 100 µM.

Question: And the Ki [3]?
Answer: Its Ki is > 1000 µM.

Question: What about the EC50 [4] of the same compound?
Answer: Its EC50 is > 100 µM.
